Active and inactive are the calls of the source. No cut-off for these calls is given here.
Tests used:
[1] = target: Ribosomal protein S6 kinase alpha-4 (Homo sapiens) (UniProt O75676); assay: Inhibition of RPS6KA4 kinase domain 2 (unknown origin) assessed as residual enzyme activity at 10 uM by Ambit kinase binding assay relative to control
[2] = target: Inhibitor of nuclear factor kappa-B kinase subunit alpha (Homo sapiens) (UniProt O15111); assay: Inhibition of IKK-alpha (unknown origin) assessed as residual enzyme activity at 10 uM by Ambit kinase binding assay relative to control
[3] = target: BMP-2-inducible protein kinase (Homo sapiens) (UniProt Q9NSY1); assay: Inhibition of BIKE (unknown origin) assessed as residual enzyme activity at 10 uM by Ambit kinase binding assay relative to control
Sequence of BMP-2-inducible protein kinase (Homo sapiens) (Q9NSY1 whole entry, looked up): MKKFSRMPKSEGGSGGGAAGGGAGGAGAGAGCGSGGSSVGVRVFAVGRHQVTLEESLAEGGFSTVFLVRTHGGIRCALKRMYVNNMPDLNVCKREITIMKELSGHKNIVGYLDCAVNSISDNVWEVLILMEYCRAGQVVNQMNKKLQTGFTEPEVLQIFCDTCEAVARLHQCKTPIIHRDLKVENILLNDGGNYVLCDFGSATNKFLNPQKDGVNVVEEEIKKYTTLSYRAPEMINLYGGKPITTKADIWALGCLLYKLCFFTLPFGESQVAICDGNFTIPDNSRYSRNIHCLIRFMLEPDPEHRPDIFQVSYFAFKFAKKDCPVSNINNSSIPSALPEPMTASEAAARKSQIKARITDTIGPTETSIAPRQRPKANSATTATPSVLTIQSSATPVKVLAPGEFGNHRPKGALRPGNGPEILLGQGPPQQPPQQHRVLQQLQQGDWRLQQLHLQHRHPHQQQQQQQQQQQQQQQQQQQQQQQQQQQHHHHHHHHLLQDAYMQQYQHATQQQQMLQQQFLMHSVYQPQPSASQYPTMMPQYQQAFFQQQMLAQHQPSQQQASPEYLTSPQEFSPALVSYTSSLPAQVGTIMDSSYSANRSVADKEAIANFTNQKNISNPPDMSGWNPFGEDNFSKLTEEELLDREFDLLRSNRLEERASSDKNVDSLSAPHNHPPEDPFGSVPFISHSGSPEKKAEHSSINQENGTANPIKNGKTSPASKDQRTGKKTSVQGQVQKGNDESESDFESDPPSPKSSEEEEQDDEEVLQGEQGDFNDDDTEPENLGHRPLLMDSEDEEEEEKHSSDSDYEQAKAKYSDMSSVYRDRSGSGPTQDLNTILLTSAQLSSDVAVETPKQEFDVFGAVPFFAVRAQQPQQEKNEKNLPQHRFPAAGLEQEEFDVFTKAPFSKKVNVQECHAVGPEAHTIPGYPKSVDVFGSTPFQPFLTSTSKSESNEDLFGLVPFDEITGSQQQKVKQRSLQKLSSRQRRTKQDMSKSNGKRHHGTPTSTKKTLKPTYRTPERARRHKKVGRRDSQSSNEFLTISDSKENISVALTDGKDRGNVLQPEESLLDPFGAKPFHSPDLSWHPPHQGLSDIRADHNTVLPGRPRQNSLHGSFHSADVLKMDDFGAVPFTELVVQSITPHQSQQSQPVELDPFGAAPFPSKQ

[4] = target: Receptor-interacting serine/threonine-protein kinase 4 (Homo sapiens) (UniProt P57078); assay: Inhibition of RIPK4 (unknown origin) assessed as residual enzyme activity at 10 uM by Ambit kinase binding assay relative to control
[5] = target: Serine/threonine-protein kinase tousled-like 2 (Homo sapiens) (UniProt Q86UE8); assay: Inhibition of TLK2 (unknown origin) assessed as residual enzyme activity at 10 uM by Ambit kinase binding assay relative to control
Sequence of Serine/threonine-protein kinase tousled-like 2 (Homo sapiens) (Q86UE8 whole entry, looked up, the tested form may be a part): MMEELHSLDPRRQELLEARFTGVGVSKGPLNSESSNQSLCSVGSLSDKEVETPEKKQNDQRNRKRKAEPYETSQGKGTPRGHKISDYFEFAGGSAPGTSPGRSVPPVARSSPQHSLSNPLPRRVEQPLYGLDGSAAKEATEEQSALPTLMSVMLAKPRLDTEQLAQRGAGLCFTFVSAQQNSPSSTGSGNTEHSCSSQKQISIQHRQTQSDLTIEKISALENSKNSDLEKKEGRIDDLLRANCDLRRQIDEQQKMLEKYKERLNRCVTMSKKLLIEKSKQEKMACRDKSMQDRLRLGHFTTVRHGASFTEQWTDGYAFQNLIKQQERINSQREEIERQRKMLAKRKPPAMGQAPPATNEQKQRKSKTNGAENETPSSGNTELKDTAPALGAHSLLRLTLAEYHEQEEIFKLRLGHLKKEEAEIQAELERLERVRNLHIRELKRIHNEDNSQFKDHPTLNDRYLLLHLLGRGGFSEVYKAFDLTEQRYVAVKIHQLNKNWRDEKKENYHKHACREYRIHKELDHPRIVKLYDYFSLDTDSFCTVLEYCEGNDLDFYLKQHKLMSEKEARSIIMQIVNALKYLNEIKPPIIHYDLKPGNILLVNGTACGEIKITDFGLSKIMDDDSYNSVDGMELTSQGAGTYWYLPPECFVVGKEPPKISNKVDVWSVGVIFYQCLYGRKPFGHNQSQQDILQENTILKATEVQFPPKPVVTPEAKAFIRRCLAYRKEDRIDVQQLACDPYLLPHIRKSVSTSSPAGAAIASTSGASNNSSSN

[6] = target: Ribosomal protein S6 kinase alpha-1 (Homo sapiens) (UniProt Q15418); assay: Inhibition of RPS6KA1 kinase domain 2 (unknown origin) assessed as residual enzyme activity at 10 uM by Ambit kinase binding assay relative to control
[7] = target: SRSF protein kinase 3 (Homo sapiens) (UniProt Q9UPE1); assay: Inhibition of SRPK3 (unknown origin) assessed as residual enzyme activity at 10 uM by Ambit kinase binding assay relative to control
[8] = target: Ankyrin repeat and protein kinase domain-containing protein 1 (Homo sapiens) (UniProt Q8NFD2); assay: Inhibition of ANKK1 (unknown origin) assessed as residual enzyme activity at 10 uM by Ambit kinase binding assay relative to control
[9] = target: Death-associated protein kinase 2 (Homo sapiens) (UniProt Q9UIK4); assay: Inhibition of DAPK2 (unknown origin) assessed as residual enzyme activity at 10 uM by Ambit kinase binding assay relative to control
[10] = target: Death-associated protein kinase 3 (Homo sapiens) (UniProt O43293); assay: Inhibition of DAPK3 (unknown origin) assessed as residual enzyme activity at 10 uM by Ambit kinase binding assay relative to control
[11] = target: Inhibitor of nuclear factor kappa-B kinase subunit epsilon (Homo sapiens) (UniProt Q14164); assay: Inhibition of IKK-epsilon (unknown origin) assessed as residual enzyme activity at 10 uM by Ambit kinase binding assay relative to control
Sequence of Inhibitor of nuclear factor kappa-B kinase subunit epsilon (Homo sapiens) (Q14164 whole entry): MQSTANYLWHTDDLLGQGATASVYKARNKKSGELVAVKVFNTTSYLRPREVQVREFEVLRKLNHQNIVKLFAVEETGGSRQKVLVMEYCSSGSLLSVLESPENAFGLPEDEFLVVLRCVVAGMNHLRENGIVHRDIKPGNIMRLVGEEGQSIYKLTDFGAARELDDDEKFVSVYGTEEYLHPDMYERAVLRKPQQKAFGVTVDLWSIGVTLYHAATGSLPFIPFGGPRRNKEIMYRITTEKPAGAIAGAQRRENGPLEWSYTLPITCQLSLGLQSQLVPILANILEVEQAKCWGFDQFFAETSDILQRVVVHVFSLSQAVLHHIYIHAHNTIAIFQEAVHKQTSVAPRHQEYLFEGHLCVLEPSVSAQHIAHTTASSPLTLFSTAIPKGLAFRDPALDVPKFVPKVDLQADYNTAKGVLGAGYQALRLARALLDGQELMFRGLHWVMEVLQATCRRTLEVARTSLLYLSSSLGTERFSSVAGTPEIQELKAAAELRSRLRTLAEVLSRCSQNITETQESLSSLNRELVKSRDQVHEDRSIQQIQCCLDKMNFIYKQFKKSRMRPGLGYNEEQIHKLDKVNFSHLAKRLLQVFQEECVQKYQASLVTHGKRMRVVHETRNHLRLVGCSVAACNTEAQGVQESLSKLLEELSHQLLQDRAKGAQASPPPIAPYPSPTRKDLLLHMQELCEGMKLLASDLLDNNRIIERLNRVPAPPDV

[12] = target: Serine/threonine-protein kinase RIO1 (Homo sapiens) (UniProt Q9BRS2); assay: Inhibition of RIOK1 (unknown origin) assessed as residual enzyme activity at 10 uM by Ambit kinase binding assay relative to control
[13] = system: HCT-116; assay: Antiproliferative activity against human HCT-116 with p53-/- cells at 10 uM incubated for 4 days by Syto60 staining based assay; assay type: functional, cell-based; conditions: time 4.0 day
How it was run: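 Proliferation read by Syto60 nucleic acid stain fluorescence (excitation 635 nm, emission 695 nm) after treatment for up to 96 h. Each time point normalized to its DMSO control. Mean ± SD from 4 independent experiments. Cells kept at 37°C, 5% CO2 in 10% FBS-supplemented medium.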

[14] = system: TERT-RPE1; assay: Induction of aneuploidy in human TERT-RPE1 cells assessed as average chromosome number at 10 uM treated for 24 hrs by karyo-typing analysis (reference value: 45.9 +/- 0.3); assay type: functional
How it was run: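 Asynchronous cells were exposed to 10 μM compound for 24 h. Medium was then replaced with medium containing 100 ng/mL colcemid for 2 h to arrest cells in metaphase, after which cells were harvested and karyotyped.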

[15] = target: Insulin receptor-related protein (Homo sapiens, UniProt P14616); assay: Inhibition of INSRR (unknown origin) assessed as residual enzyme activity at 10 uM by Ambit kinase binding assay relative to control
Sequence of Insulin receptor-related protein (P14616 27-742 limits assumed): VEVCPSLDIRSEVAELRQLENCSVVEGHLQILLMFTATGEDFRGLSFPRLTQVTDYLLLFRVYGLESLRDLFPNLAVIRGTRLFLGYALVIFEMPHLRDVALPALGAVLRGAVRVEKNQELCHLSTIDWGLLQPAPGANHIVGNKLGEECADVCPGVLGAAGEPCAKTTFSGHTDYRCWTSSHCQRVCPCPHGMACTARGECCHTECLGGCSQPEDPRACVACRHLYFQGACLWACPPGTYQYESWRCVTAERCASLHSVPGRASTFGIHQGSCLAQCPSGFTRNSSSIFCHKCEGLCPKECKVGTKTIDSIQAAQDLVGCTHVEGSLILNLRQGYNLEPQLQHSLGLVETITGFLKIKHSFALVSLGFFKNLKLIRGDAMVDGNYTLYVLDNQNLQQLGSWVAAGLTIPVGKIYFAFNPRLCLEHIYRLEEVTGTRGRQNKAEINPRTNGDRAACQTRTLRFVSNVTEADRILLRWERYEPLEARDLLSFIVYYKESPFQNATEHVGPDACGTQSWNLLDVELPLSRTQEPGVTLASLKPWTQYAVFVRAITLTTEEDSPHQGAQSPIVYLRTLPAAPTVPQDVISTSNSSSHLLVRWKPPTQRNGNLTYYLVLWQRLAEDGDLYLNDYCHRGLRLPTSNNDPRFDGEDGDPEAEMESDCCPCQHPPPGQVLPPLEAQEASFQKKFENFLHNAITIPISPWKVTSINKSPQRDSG
Sequence of Insulin receptor-related protein (P14616 747-1297 limits assumed): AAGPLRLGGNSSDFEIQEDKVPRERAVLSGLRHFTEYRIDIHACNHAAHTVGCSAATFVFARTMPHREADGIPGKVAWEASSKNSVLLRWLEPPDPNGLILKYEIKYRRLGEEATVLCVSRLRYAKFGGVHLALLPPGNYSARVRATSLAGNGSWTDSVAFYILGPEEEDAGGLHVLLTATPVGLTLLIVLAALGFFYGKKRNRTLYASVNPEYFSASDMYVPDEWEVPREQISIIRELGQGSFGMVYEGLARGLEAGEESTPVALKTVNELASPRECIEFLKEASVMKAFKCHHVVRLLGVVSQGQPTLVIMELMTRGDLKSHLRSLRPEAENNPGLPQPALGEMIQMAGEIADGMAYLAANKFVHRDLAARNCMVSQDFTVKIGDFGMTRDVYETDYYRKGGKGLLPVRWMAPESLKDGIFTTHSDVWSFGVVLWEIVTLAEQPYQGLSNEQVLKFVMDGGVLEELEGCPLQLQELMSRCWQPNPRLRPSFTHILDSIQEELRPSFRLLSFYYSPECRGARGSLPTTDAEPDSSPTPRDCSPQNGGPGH

[16] = system: A549; assay: Antiproliferative activity against human A549 cells at 10 uM measured after 96 hrs in presence of Z-VAD-FMK by Syto60 staining based assay; assay type: functional, cell-based
[17] = system: A549; assay: Antiproliferative activity against human A549 cells assessed as loss of clonal survival upto 10 uM incubated for 10 days by crystal violet staining based assay; assay type: functional, cell-based; conditions: time 10.0 day
How it was run: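 Colony outgrowth: cells plated at 200 cells per 60-mm dish, exposed to compound or DMSO vehicle and stained with crystal violet after 10 days. HCT116 grown in McCoy's 5A; A549 and HeLa in DMEM; hTERT-RPE1 in DMEM/F-12. All media had 10% FBS and penicillin/streptomycin, 37°C, 5% CO2. Quantified from 3 independent experiments, mean + SD, Student's t test.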

[18] = target: Insulin receptor (Homo sapiens, UniProt P06213); assay: Binding affinity to INSR (unknown origin) assessed as dissociation constant by Ambit kinase binding assay
[19] = system: MCF-10A; assay: Antiproliferative activity against human MCF-10A cells assessed as loss of clonal survival upto 25 uM incubated for 10 days by crystal violet staining based assay; assay type: toxicity, cell-based; conditions: 240 h, time 10 day
[20] = target: Non-receptor tyrosine-protein kinase TNK1 (Homo sapiens, UniProt Q13470); assay: Binding affinity to TNK1 (unknown origin) assessed as dissociation constant by Ambit kinase binding assay
[21] = system: U2OS; assay: Reversal of nocodazole-induced mitotic arrest in human U2OS cells assessed as decrease in cyclin B level at 0.3 to 10 uM incubated for 4 hrs by immunoblot analysis; assay type: functional, cell-based; conditions: dose 0.3-10 µM
[22] = target: Dual specificity protein kinase CLK1 (Homo sapiens, UniProt P49759); assay: Inhibition of CLK1 (unknown origin) assessed as residual enzyme activity at 10 uM by Ambit kinase binding assay relative to control
[23] = target: Proto-oncogene tyrosine-protein kinase ROS (Homo sapiens) (UniProt P08922); assay: Inhibition of ROS1 (unknown origin) assessed as residual enzyme activity at 10 uM by Ambit kinase binding assay relative to control
[24] = Inhibition of Mps1 in Potoroo PTK2 cells expressing EyFP-tagged human Mad2 assessed as decrease in Mad2 recruitment to kinetochore at 10 uM incubated for 1 hr by fluorescence based imaging analysis relative to control; parameters: species or system Pt K2; conditions: Potorous tridactylus
How it was run: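 PtK2 (male Potorous tridactylus kidney) cells stably expressing human Mad2-EYFP, cultured in Advanced MEM with 2% FBS. Cells were pretreated 1 h with 10 μM inhibitor or DMSO, then given DMSO or nocodazole (200 ng·ml⁻¹). Time-lapse imaging ran at 37°C from NEBD. Kinetochore Mad2-EYFP density was background-corrected and normalized. N=20–29 cells; 95% CI; Student's t test.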

[25] = target: Mitogen-activated protein kinase 1 (Homo sapiens, UniProt P28482); assay: Inhibition of ERK2 (unknown origin) assessed as residual enzyme activity at 10 uM by Ambit kinase binding assay relative to control
Sequence of Mitogen-activated protein kinase 1 (P28482 whole entry): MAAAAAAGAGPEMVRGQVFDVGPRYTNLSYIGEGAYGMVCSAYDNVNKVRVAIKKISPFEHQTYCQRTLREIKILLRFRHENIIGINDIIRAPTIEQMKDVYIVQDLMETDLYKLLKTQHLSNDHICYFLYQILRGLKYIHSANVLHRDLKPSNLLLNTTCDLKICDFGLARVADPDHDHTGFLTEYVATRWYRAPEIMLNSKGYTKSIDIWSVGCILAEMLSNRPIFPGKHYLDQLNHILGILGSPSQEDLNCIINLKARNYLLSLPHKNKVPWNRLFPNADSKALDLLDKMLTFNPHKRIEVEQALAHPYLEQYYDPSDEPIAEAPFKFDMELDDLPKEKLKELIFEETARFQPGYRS

[26] = target: Tyrosine-protein kinase receptor UFO (Homo sapiens) (UniProt P30530); assay: Inhibition of AXL (unknown origin) assessed as residual enzyme activity at 10 uM by Ambit kinase binding assay relative to control

Sequence of Ribosomal protein S6 kinase alpha-4 (Homo sapiens) (O75676 whole entry, looked up, the tested form may be a part): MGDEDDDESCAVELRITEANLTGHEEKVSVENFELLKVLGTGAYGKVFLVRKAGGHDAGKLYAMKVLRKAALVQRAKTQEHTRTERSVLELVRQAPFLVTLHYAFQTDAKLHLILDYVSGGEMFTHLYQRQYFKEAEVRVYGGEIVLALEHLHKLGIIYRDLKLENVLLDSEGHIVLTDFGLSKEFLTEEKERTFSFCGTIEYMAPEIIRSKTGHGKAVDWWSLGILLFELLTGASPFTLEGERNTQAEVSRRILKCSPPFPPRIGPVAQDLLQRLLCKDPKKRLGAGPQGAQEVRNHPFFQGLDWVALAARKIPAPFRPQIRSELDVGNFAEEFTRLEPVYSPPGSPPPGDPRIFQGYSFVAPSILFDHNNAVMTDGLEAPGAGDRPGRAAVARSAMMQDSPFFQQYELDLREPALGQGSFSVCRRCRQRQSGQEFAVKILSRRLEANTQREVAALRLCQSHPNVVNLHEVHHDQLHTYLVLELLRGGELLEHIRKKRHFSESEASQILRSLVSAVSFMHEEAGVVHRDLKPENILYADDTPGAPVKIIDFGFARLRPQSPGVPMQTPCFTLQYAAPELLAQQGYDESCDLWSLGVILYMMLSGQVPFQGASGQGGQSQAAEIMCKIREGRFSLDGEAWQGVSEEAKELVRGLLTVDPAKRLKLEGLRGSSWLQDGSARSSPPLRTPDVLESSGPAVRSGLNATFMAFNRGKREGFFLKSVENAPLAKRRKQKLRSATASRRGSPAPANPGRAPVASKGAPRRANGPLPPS

Question: With `O=C1c2ccccc2-c2n[nH]c3cccc1c23` as the molecule, how does the Activity [1] read?
Answer: The Activity was 3.4%.

Question: What about the Activity [2] of the same molecule?
Answer: The Activity was 0.1%.

Question: And the Activity [3]?
Answer: Its Activity is 0.6%.

Question: What about the Activity [4] of the same molecule?
Answer: Its Activity is 2.2%.

Question: And the Activity [5]?
Answer: Its Activity is 30%.

Question: And the Activity [6]?
Answer: The Activity was 3.8%.

Question: What about the Activity [7] of the same molecule?
Answer: Its Activity is 32%.

Question: And the Activity [8]?
Answer: Its Activity is 0.95%.

Question: And the Activity [9]?
Answer: The Activity was 4.1%.

Question: And the Activity [10]?
Answer: The Activity was 3.2%.

Question: And the Activity [11]?
Answer: Its Activity is 12%.

Question: And the Activity [12]?
Answer: The Activity was 10%.

Question: With `COc1cc(N2CCC(O)CC2)ccc1Nc1cc(Nc2ccccc2S(=O)(=O)C(C)C)c2cc[nH]c2n1` as the molecule, how does the Activity [13] read?
Answer: Its Activity is “Active”.

Question: And the Activity [14]?
Answer: The Activity was 46.5.

Question: What about the Activity [15] of the same molecule?
Answer: Its Activity is 2%.

Question: What about the Activity [16] of the same molecule?
Answer: The Activity was “Active”.

Question: What about the Activity [17] of the same molecule?
Answer: The Activity was “Active”.

Question: And the Kd [18]?
Answer: Its Kd is 470 nM.

Question: What about the Activity [19] of the same molecule?
Answer: The Activity was “Toxic”.

Question: And the Kd [20]?
Answer: Its Kd is 2600 nM.

Question: And the Activity [21]?
Answer: Its Activity is “Active”.

Question: What about the Activity [22] of the same molecule?
Answer: The Activity was 17%.

Question: What about the Activity [23] of the same molecule?
Answer: Its Activity is 12%.

Question: What about the inhibition at 10 µM [24] of the same molecule?
Answer: The inhibition at 10 µM was 80%.

Question: What about the Activity [25] of the same molecule?
Answer: Its Activity is 6%.

Question: What about the Activity [26] of the same molecule?
Answer: Its Activity is 19%.
